Active and inactive are the calls of the source. The calls are words filed in the database; no cut-off is given here.
Assays:
Homo sapiens [1] = species: Homo sapiens; assay: Inhibition of acetyl-PHF6 amide self-aggregation (unknown origin) in pH 7.4 phosphate buffer at 10 uM and 25 degreeC measured every 1 min for 120 mins under shaking condition by ThT fluorescence assay relative to control
Method in brief: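 AcPHF6 dissolved in HFIP, dried overnight, 1 mM water stock used at once. Final 100 μM peptide, 20 μM ThT, 10 μM compound (≤0.1% DMSO) in 50 mM phosphate buffer pH 7.4, 25 °C. Ex 440/em 490 nm read each minute for 120 min, 10 s shaking (400 rpm) before each read. Inhibition from mean signal at 50–60 min; ≥3 wells; mean ± SD of three experiments; DMSO negative control.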

Homo sapiens [2] = species: Homo sapiens; assay: Inhibition of acetyl-PHF6 amide self-aggregation (unknown origin) in pH 7.4 phosphate buffer assessed as decrease in absorbance intensity at 10 uM and 25 degreeC measured immediately after 10 sec vibration per minute for 120 mins under shaking condition by circular dichroism spectroscopy
Method in brief: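 Fresh samples of 100 μM AcPHF6 with 10 μM compound (≤0.1% DMSO) in 50 mM phosphate buffer pH 7.4. 10 s vibration per minute at 25 °C over 120 min. Spectra 260–200 nm, 1 mm quartz cell, 1 nm bandwidth, 50 nm/min scan. Solvent and compound contributions subtracted, converted to Δε per residue, Savitzky-Golay smoothed.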

Homo sapiens [3] = species: Homo sapiens; assay: Inhibition of acetyl-PHF6 amide self-aggregation (unknown origin) in pH 7.4 phosphate buffer assessed as absence of fibrillar material at 20 uM and 25 degreeC measured after 10 mins by phosphotungstic acid staining based TEM analysis
BV-2 = assay: Cytotoxicity against mouse BV-2 cells at 20 uM measured after 24 hrs by MTT assay; format: cell-based; details: bv-2, 24 h
Method in brief: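 Cells in high-glucose DMEM with 10% FBS, 5% CO₂, 37 °C, seeded 3000–5000/well, exposed to compound 24 h. MTT (0.5 mg/mL) 4 h, formazan dissolved in DMSO, absorbance 570 nm (reference 630 nm). Viability as percent of untreated control; mean ± SD, three independent experiments.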

| inhibition (Homo sapiens [1]) | SMILES | other results |
| --- | --- | --- |
| 44.2% | CC(=O)c1c(O)c(C)c(O)c2c1OC1=CC(=O)/C(=C(/C)Nc3cnc(N)cn3)C(=O)[C@@]12C |  |
| inactive | CC(=O)c1c(O)c(C)c(O)c2c1OC1=CC(=O)/C(=C(/C)Nc3ccc4c(c3)ncn4C)C(=O)[C@@]12C |  |
| 11.3% | CC(=O)c1c(O)c(C)c(O)c2c1OC1=CC(=O)/C(=C(/C)Nc3cccc(N(C)C)c3)C(=O)[C@@]12C |  |
| 40.4% | CC(=O)c1c(O)c(C)c(O)c2c1OC1=Cc3c(c(C)nn3-c3cccc(C(=O)O)c3)C(=O)[C@@]12C |  |
| 20.1% | CC(=O)c1c(O)c(C)c(O)c2c1OC1=Cc3c(c(C)nn3-c3ccc(C#N)cc3)C(=O)[C@@]12C |  |
| 22.3% | CC(=O)c1c(O)c(C)c(O)c2c1OC1=Cc3c(c(C)nn3-c3ccc(C(C)(C)C)cc3)C(=O)[C@@]12C |  |
| 48.4% | CC(=O)c1c(O)c(C)c(O)c2c1OC1=CC(=O)/C(=C(/C)Nc3ccc(Cl)cc3O)C(=O)[C@@]12C |  |
| inactive | CC(=O)c1c(O)c(C)c(O)c2c1OC1=CC(=O)/C(=C(/C)Nc3cccc4cccnc34)C(=O)[C@@]12C |  |
| 27.6% | CC(=O)c1c(O)c(C)c(O)c2c1OC1=CC(=O)/C(=C(/C)Nc3ccc(C(=O)O)c(O)c3)C(=O)[C@@]12C |  |
| inactive | CC(=O)c1c(O)c(C)c(O)c2c1OC1=Cc3c(c(C)nn3S(=O)(=O)c3ccccc3)C(=O)[C@@]12C |  |
| 5.4% | COc1cc(N/C(C)=C2\C(=O)C=C3Oc4c(C(C)=O)c(O)c(C)c(O)c4[C@@]3(C)C2=O)cc(OC)c1OC |  |
| 38% | CC(=O)c1c(O)c(C)c(O)c2c1OC1=Cc3c(c(C)nn3-c3cnccn3)C(=O)[C@@]12C |  |
| 12.7% | CC(=O)c1c(O)c(C)c(O)c2c1OC1=CC(=O)/C(=C(/C)Nc3cc(C)ccc3O)C(=O)[C@@]12C |  |
| 58.3% | CC(=O)c1c(O)c(C)c(O)c2c1OC1=CC(=O)/C(=C(/C)Nc3ccc(O)cn3)C(=O)[C@@]12C | inhibition (Homo sapiens [2]): Active; inhibition (Homo sapiens [3]): inactive |
| 46.4% | CC(=O)c1c(O)c(C)c(O)c2c1OC1=CC(=O)/C(=C(/C)Nc3ccc(N)cn3)C(=O)[C@@]12C |  |
| 46.8% | CC(=O)c1c(O)c(C)c(O)c2c1OC1=Cc3c(c(C)nn3-c3ccc(S(N)(=O)=O)cc3)C(=O)[C@@]12C |  |
| 9.3% | CC(=O)c1c(O)c(C)c(O)c2c1OC1=Cc3c(c(C)nn3-c3n[nH]c(=O)c4ccccc34)C(=O)[C@@]12C |  |
| 14.5% | CCOC(=O)c1ccc(-n2nc(C)c3c2C=C2Oc4c(C(C)=O)c(O)c(C)c(O)c4[C@@]2(C)C3=O)cc1 |  |
| 39.2% | CC(=O)c1c(O)c(C)c(O)c2c1OC1=CC(=O)/C(=C(/C)Nc3ccc4[nH]ccc4c3)C(=O)[C@@]12C |  |
| inactive | CC(=O)c1c(O)c(C)c(O)c2c1OC1=CC(=O)/C(=C(/C)Nc3c(C)cc(O)cc3C)C(=O)[C@@]12C |  |
| inactive | CC(=O)c1c(O)c(C)c(O)c2c1OC1=CC(=O)/C(=C(/C)Nc3cc(C(C)(C)C)c(O)c(C(C)(C)C)c3)C(=O)[C@@]12C |  |
| 47.6% | CC(=O)c1c(O)c(C)c(O)c2c1OC1=CC(=O)/C(=C(/C)N[C@@H](Cc3c[nH]c4ccccc34)C(=O)O)C(=O)[C@@]12C |  |
| 48% | CC(=O)c1c(O)c(C)c(O)c2c1OC1=CC(=O)/C(=C(/C)Nc3ncccc3O)C(=O)[C@@]12C |  |
| 29.8% | CC(=O)c1c(O)c(C)c(O)c2c1OC1=CC(=O)/C(=C(/C)Nc3ccc4scnc4c3)C(=O)[C@@]12C |  |
| inactive | CC(=O)c1c(O)c(C)c(O)c2c1OC1=CC(=O)/C(=C(/C)N)C(=O)[C@@]12C |  |

| inhibition (Homo sapiens [1]) | SMILES | other results |
| --- | --- | --- |
| inactive | CC(=O)c1c(O)c(C)c(O)c2c1OC1=Cc3c(c(C)nn3S(=O)(=O)c3ccc(C)cc3)C(=O)[C@@]12C |  |
| 85.9% | O=c1c(O)c(-c2cc(O)c(O)c(O)c2)oc2cc(O)cc(O)c12 |  |
| 27.2% | COc1ccc(-n2nc(C)c3c2C=C2Oc4c(C(C)=O)c(O)c(C)c(O)c4[C@@]2(C)C3=O)cc1 |  |
| 29.8% | CC(=O)c1c(O)c(C)c(O)c2c1OC1=Cc3c(c(C)nn3-c3cccnc3)C(=O)[C@@]12C |  |
| inactive | CC(=O)C1=C([O-])C=C2Oc3c(C(C)=O)c(O)c(C)c(O)c3[C@]2(C)C1=O.[Na+] | Activity (BV-2): Toxic |
| inactive | COc1ccc(S(=O)(=O)n2nc(C)c3c2C=C2Oc4c(C(C)=O)c(O)c(C)c(O)c4[C@@]2(C)C3=O)cc1 |  |
| 27.6% | CC(=O)c1c(O)c(C)c(O)c2c1OC1=CC(=O)/C(=C(/C)Nc3ccc4c(ccn4C)c3)C(=O)[C@@]12C |  |
| 40.9% | CC(=O)c1c(O)c(C)c(O)c2c1OC1=Cc3c(c(C)nn3-c3ccc(C)nn3)C(=O)[C@@]12C |  |
| inactive | CC(=O)c1c(O)c(C)c(O)c2c1OC1=CC(=O)/C(=C(/C)NCCCCCO)C(=O)[C@@]12C |  |
| 17.1% | CC(=O)c1c(O)c(C)c(O)c2c1OC1=Cc3c(c(C)nn3-c3ccccn3)C(=O)[C@@]12C |  |
| 7.7% | COc1ccc(-n2nc(C)c3c2C=C2Oc4c(C(C)=O)c(O)c(C)c(O)c4[C@@]2(C)C3=O)cn1 |  |
| inactive | CC(=O)c1c(O)c(C)c(O)c2c1OC1=CC(=O)/C(=C(/C)Nc3cc(C(C)C)c(O)cc3C)C(=O)[C@@]12C |  |
| 22.5% | CC(=O)c1c(O)c(C)c(O)c2c1OC1=Cc3[nH]nc(C)c3C(=O)[C@@]12C |  |
| 48.2% | CC(=O)c1c(O)c(C)c(O)c2c1OC1=CC(=O)/C(=C(/C)Nc3ccc(N4CCN(C)CC4)cc3)C(=O)[C@@]12C |  |
| 30.3% | CC(=O)c1c(O)c(C)c(O)c2c1OC1=Cc3c(c(C)nn3-c3cccc(F)c3)C(=O)[C@@]12C |  |
| 28.7% | CC(=O)c1c(O)c(C)c(O)c2c1OC1=Cc3c(c(C)nn3-c3ccc(S(C)(=O)=O)cc3)C(=O)[C@@]12C |  |
| 48.1% | CC(=O)c1c(O)c(C)c(O)c2c1OC1=CC(=O)/C(=C(/C)Nc3ccc(N(C)C)cc3)C(=O)[C@@]12C |  |
| inactive | CC(=O)c1c(O)c(C)c(O)c2c1OC1=Cc3c(c(C)nn3-c3nc4ccccc4s3)C(=O)[C@@]12C |  |
| 12.2% | CC(=O)c1c(O)c(C)c(O)c2c1OC1=Cc3c(c(C)nn3-c3nc4ccccc4[nH]3)C(=O)[C@@]12C |  |
| 8.5% | CC(=O)c1c(O)c(C)c(O)c2c1OC1=Cc3c(c(C)nn3-c3ccncc3)C(=O)[C@@]12C |  |
| 22% | CC(=O)c1c(O)c(C)c(O)c2c1OC1=CC(=O)/C(=C(/C)Nc3cc(Cl)ccc3O)C(=O)[C@@]12C |  |
| 24% | COc1cccc(-n2nc(C)c3c2C=C2Oc4c(C(C)=O)c(O)c(C)c(O)c4[C@@]2(C)C3=O)c1 |  |
| 26.9% | CC(=O)c1c(O)c(C)c(O)c2c1OC1=Cc3c(c(C)nn3-c3ccc(F)cc3)C(=O)[C@@]12C |  |
| 25.3% | CC(=O)c1c(O)c(C)c(O)c2c1OC1=CC(=O)/C(=C(/C)Nc3ccc(C)cc3O)C(=O)[C@@]12C |  |
| 32.8% | CC(=O)c1c(O)c(C)c(O)c2c1OC1=Cc3c(c(C)nn3-c3ccccc3C(=O)O)C(=O)[C@@]12C |  |

| SMILES | inhibition (Homo sapiens [1]) | other results |
| --- | --- | --- |
| CC(=O)c1c(O)c(C)c(O)c2c1OC1=CC(=O)/C(=C(/C)N[C@@H](Cc3ccccc3)C(=O)O)C(=O)[C@@]12C | inactive |  |
